ChEMBL document CHEMBL3784974, “Design and Structural Characterization of Potent and Selective Inhibitors of Phosphatidylinositol 4 Kinase IIIβ” (J Med Chem, 2016)
The source made the active and inactive calls. The rule behind the calls is not given here.

Biological target: Phosphatidylinositol 3-kinase catalytic subunit type 3 (Homo sapiens, UniProt Q8NEB9)
Assay: Inhibition of GST-tagged recombinant human full length VPS34 expressed in baculovirus upto 20 uM preincubated for 15 mins followed by addition of cold ATP/gamma32P-ATP measured after 1 hr in presence of MnCl2
How it was run: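 Radiometric membrane-capture assay, 10 nM purchased vps34, 15 min preincubation with inhibitor, then 1 h reaction. Final: 50 mM HEPES pH 7.5, 0.1% CHAPS, 2mM MnCl2, 1 mM EGTA, 2 mM DTT, 100 µM PI in PI:DOPS:DOPC, 500 ng/µL BSA, 2% DMSO, 10 µM ATP, 2.5 uCi γ32P-ATP; spots washed, phosphorimaged.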

Sequence of Phosphatidylinositol 3-kinase catalytic subunit type 3 (Q8NEB9 whole entry): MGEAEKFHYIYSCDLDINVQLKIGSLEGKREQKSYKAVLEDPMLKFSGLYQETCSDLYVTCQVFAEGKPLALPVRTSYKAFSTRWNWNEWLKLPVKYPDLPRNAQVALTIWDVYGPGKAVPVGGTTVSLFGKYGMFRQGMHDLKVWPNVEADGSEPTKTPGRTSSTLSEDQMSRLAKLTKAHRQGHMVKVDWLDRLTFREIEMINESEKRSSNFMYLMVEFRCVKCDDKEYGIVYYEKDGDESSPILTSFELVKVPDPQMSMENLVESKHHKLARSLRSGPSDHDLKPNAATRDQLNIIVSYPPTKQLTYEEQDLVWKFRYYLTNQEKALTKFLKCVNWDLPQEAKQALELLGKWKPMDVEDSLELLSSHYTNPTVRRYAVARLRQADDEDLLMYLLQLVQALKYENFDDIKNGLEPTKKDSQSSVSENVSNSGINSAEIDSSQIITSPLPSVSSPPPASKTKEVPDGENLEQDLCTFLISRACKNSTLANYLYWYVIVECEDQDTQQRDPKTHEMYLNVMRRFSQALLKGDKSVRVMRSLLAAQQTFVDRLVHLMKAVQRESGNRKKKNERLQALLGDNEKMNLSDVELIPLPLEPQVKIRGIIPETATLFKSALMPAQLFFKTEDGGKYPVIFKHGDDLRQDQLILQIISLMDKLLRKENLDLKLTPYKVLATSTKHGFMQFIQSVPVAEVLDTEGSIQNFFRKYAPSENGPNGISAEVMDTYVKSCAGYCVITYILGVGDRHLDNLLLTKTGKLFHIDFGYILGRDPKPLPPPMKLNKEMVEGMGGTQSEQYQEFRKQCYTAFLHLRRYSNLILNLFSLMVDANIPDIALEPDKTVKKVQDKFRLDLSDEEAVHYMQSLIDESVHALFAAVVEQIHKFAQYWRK

| Structure (SMILES) | inhibition |
| --- | --- |
| COc1ccc(-c2sc(NC(=O)C3CCCC3)nc2C)cc1S(=O)(=O)Nc1ccc(O)cc1 | inactive |
| COc1ccc(-c2sc(NC(=O)C(C)(C)C)nc2C)cc1S(=O)(=O)Nc1ccc(O)cc1 | inactive |
